Measurements collected from several papers.
Target: Vascular endothelial growth factor receptor 3 (FLT4, Homo sapiens, UniProt P35916)

SMILES | assay | conditions | remaining binding [%]
O=C(c1ccc(Nc2ncc(Cl)c(-c3cc4ccccc4s3)n2)cc1)N1CCC(N2CCCC2)CC1 | binding, competition with immobilised ligand | 1 µM | 0.7
CNC(=O)[C@@H]1CC[C@@H](n2c(-c3ccc4cnccc4c3)nc3ccc(C(=O)NCc4cccc(C(N)=O)c4)cc32)C1 | binding, competition with immobilised ligand | 1 µM | 100
F[C@@H]1CCN(c2nccc(-c3cnn4ncccc34)n2)C1 | binding | 1 µM | 90
O=C(Nc1c[nH]nc1C(=O)NC1CCNCC1)c1cc(F)cc(F)c1 | binding, competition with immobilised ligand | 1 µM | 100
CN(C)c1nccc(-c2cnc3ncccn23)n1 | binding | 1 µM | 88
C[C@@H](c1ccc(-n2cnc3c(N)ncnc32)cc1)N1CCc2nn(C)c(Cc3ccccc3)c2C1=O | binding, competition with immobilised ligand | 0.1 µM | 91
CC(C)CC(=O)N1CCc2nc(-c3ccc(Br)cc3)nc(N(C)Cc3ccccc3)c2C1 | cell-free assay, competition with immobilised ligand | 0.1 µM | 100
N[C@@H]1CCN(c2nccc(-c3cnn4ncccc34)n2)C1 | binding | 1 µM | 100
O=C(c1ccc(Nc2nccc(-c3cc4ccccc4s3)n2)cc1)N1CCC(N2CCCC2)CC1 | binding, competition with immobilised ligand | 1 µM | 30
COc1ncc2cc3ccccc3nc2c1C#N | cell-free assay, competition with immobilised ligand | 5 µM | 96
Cc1nc(C2CCN(C(=O)c3ccc(OC(F)(F)F)cc3N)CC2)c2ncc(N3CCN(C)CC3)cc2n1 | cell-free assay, competition with immobilised ligand | 1 µM | 75
C[C@@H]1CCN(c2nccc(-c3cnn4ncccc34)n2)C1 | binding | 1 µM | 100
CCN(CC)CCCCNc1ncc2cc(-c3cc(OC)cc(OC)c3)c(NC(=O)NC(C)(C)C)nc2n1 | cell-free assay, competition with immobilised ligand | 1 µM | 6
C=CC(=O)N1CCC(C(=O)NCC(=O)N2CCN(c3nc(-c4cnc(N)nc4C(F)F)nc(N4CCOCC4)n3)CC2)CC1 | binding, competition with immobilised ligand | 1 µM | 96
COc1cnc(Nc2cccc(S(N)(=O)=O)c2)nc1N1CCN(c2ccccc2)CC1 | binding, competition with immobilised ligand | 1 µM | 85
C[C@@H]1CN(c2cc(-c3nn(C)c4ccc(OC5(C)CC5)cc34)ncn2)C[C@H](C)O1 | cell-free assay, competition with immobilised ligand | 1 µM | 85
Nc1ncc2c(n1)-c1c([nH]c3ccc(C#CC4CC4)cc13)CCCC2 | binding, competition with immobilised ligand | 1 µM | 100
CNCc1ccccc1-c1csc([C@@H](C)Nc2nc(C)nc3cc(OC)c(OC)cc23)c1 | cell-free assay, competition with immobilised ligand | 1 µM | 83
O=C(c1ccc(Nc2ncc(Cl)c(-c3ccc(Cl)s3)n2)cc1)N1CCC(N2CCCC2)CC1 | binding, competition with immobilised ligand | 1 µM | 0.15
CCCOc1ccc([C@@H]2[C@@H](C(=O)O)[C@H](c3ccc4c(c3)OCO4)CN2CC(=O)Nc2c(CC)cccc2CC)cc1 | cell-free assay, competition with immobilised ligand | 1 µM | 100
Cc1cnn2ncc(-c3ccnc(N(C)C)n3)c2c1 | binding | 1 µM | 100
CCc1ccccc1C(=O)Nc1n[nH]c2c(C)c(F)c(C3C(C#N)=C(C)N(C)C(C)=C3C#N)cc12 | cell-free assay, competition with immobilised ligand | 1 µM | 85
c1cnn2ncc(-c3ccnc(N4CCC45COC5)n3)c2c1 | binding | 1 µM | 92
